HTRA1 inhibitor: blocks human HTRA1 serine peptidase | Q92743 | recombinant HTRA1, FP-rhodamine activity-based probe, fluorescence polarization | inhibition, % at 5.96 µM | 0.5% of 340,000 active; in the data active = inhibition above about 36%
Target sequence (Q92743 whole entry, looked up): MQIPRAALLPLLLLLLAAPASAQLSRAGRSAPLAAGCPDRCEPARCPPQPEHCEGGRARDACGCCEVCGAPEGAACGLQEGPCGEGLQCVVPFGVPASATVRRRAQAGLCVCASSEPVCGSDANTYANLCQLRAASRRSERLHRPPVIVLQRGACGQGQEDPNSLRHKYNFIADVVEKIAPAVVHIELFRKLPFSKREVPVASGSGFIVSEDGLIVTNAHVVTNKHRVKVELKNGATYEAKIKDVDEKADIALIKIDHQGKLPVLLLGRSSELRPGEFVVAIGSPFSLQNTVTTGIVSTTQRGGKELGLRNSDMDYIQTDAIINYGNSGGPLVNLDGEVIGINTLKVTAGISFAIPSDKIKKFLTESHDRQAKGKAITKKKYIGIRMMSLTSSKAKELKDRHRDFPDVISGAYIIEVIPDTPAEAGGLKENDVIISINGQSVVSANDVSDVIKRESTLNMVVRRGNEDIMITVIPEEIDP
PRMT1 FP inh: PRMT1 (human) inhibition, primary screen | recombinant PRMT1, activity-based probe fluorescence polarization | 1.3% of 370,000 active | inhibition, % at 2.79 µM | Q99873;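 active = inhibition above about 21% made by adding two undisclosed values, limit read from the data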
DAGLB inhibitor: blocks human DAGLB lipase activity; HEK293T DAGLB membrane lysate, EnzChek fluorogenic substrate; Q8NCG7; 0.059% of 340,000 active; inhibition, % at 5.17 µM; in the data active = inhibition above about 34%
rCAG binder: binds r(CAG) RNA repeats; r(CAG) RNA repeat, TO-PRO-1 dye displacement fluorescence; inhibition, % at 3 µM; 1.3% of 370,000 active; AID 651821;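 active = inhibition above the plate cutoff, the mean of all test compounds on that plate plus 3 SD, cut at about 35% in these data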;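 note: higher means more dye released from RNA so lower well fluorescence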
LEDGF integ inh: blocks HIV-1 LEDGF/p75-dependent DNA integration; TR-FRET IN-LEDGF/p75 DNA integration, Eu/Cy5; inhibition, % at 3.7 µM; 0.64% of 370,000 active; AID 743269;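 active = inhibition above the screen-wide mean plus 3 SD, cut at about 13% in these data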;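 note: signal is the Cy5 over europium emission ratio at 671 and 618 nm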
mABHD4 FP: ABHD4 (mouse) inhibition, primary FP screen | purified mABHD4, FP-Rh probe fluorescence polarization | inhibition, % at 8.92 µM | 0.54% of 370,000 active | AID 720543;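 active = inhibition exceeding the mean over every tested compound plus 3 SD, cut at about 30% in these data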
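Material: mouse ABHD4 enzyme, wild type; Benchmarks: S159A mutant high control, sample median low control; Buffer or medium: HEPES pH 7.0, NaCl, Pluronic buffer; Signal: fluorescence polarization; Read-out: percent inhibition of probe binding, normalized to plate controls; Timing: pre-incubation 45 min, probe exposure 60 min, at 25 °C; Dosing: 8.92 µM, single dose.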
rCAG binder conf: r(CAG) RNA repeat binding, confirmation. 70% of 4,300 active. inhibition, % at 3 µM. AID 652065. shares compounds with rCAG binder. TO-PRO-1 dye displacement fluorescence;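 active = inhibition above a per-plate cutoff, the mean inhibition of sample wells plus 3 SD, cut at about 35% in these data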;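 note: loss of TO-PRO-1 fluorescence as compound displaces dye from 1x1 AA loop RNA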
dCAG dye counter: DNA CAG dye complex inhibition counter-screen. shares compounds with rCAG binder. d(CAG) DNA oligo TO-PRO-1 dye displacement, fluorescence. inhibition, % at 3 µM. 94% of 4,300 active. AID 652068;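 active = inhibition above its plate's cutoff, the mean test-well inhibition plus 3 SD, cut at about 4.8% in these data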;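 note: hits displace the dye from DNA and so lower well fluorescence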
dCAG dye DR: DNA CAG dye complex inhibition, dose response counter-screen | shares compounds with rCAG binder | DNA CAG/GTC duplex TO-PRO-1 dye displacement fluorescence | IC50, µM | 20% of 250 active; in the data active = IC50 below about 10 µM
Each line names hits and unclear results; the compound was inactive in the other large screens (follow-up assays come after a bar, where shown). Shown are actives, neighbours in structure and some others; about 3.2% of the full set was active somewhere.

CC(C)(C)NC(=O)COC(=O)CCC(=O)c1ccc(Cl)cc1	none
Nc1c(SCCC(=O)O)ccc2c1C(=O)c1ccccc1C2=O	rCAG binder 37 | rCAG binder conf inactive | dCAG dye counter inactive
COc1ccccc1C1c2[nH]c3ccccc3c2CCN1Cc1ccc(NC(C)=O)s1 (stereo unspecified)	none
Cc1sc(NC(=O)C2CCCCC2C(=O)O)c(C(N)=O)c1-c1ccc(C(C)C)cc1 (stereo unspecified)	rCAG binder 37 | rCAG binder conf 54 | dCAG dye counter 16
CCOc1ccc2nc(NC(=O)c3ccc(C)o3)sc2c1	none
Cc1cc(/C=C2/C(=N)N3C(=NC2=O)SN=C3S(C)(=O)=O)c(C)n1-c1ccccc1F	rCAG binder 80.3 | rCAG binder conf 82.6 | dCAG dye counter 55.9
O=C(CC(CC(=O)c1ccc(Cl)cc1)c1ccccc1C(=O)O)c1ccc(Cl)cc1	rCAG binder 42 | rCAG binder conf 54 | dCAG dye counter 13
COc1cc2cc(C(c3nnnn3C3CCCC3)N3CCCCC3)c(=O)[nH]c2cc1OC (stereo unspecified)	none
C=CCSc1nsc(NC(=O)Nc2ccc(F)cc2)n1	rCAG binder 68.6 | rCAG binder conf inactive | dCAG dye counter 20.4
Cc1ccc(S(=O)(=O)N(CC(=O)Nc2ccccc2C(=O)O)c2ccccc2C)cc1	rCAG binder 57.6 | rCAG binder conf 49.7 | dCAG dye counter 15.1
O=C(CN1CCC(C(=O)c2cccc(Cl)c2)CC1)Nc1cccc(C(=O)O)c1	none
O=C(O)c1cccc(NC(=O)c2cc(NC(=O)c3ccccc3)cc(NC(=O)c3ccccc3)c2)c1	rCAG binder 66.5 | rCAG binder conf 60.2 | dCAG dye counter 24.2
Cc1noc(NS(=O)(=O)c2ccc(NC(=O)c3ccccc3NS(=O)(=O)c3ccc(F)c(F)c3)cc2)c1C	rCAG binder 76 | rCAG binder conf 69 | dCAG dye counter 30
Cc1ccc(S(=O)(=O)N2[C@@H](c3ccccc3)C(C(=O)O)=CC[C@H]2c2ccc(Cl)cc2)cc1	rCAG binder 58 | rCAG binder conf 72 | dCAG dye counter 34 | dCAG dye DR inactive
COc1ccc2c(Cl)c(C(=O)NN)sc2c1	none
Cc1ccc([C@@H]2CC=C(C(=O)O)[C@H](c3ccc(Cl)cc3)N2S(=O)(=O)c2ccc(C)cc2)cc1	rCAG binder 84 | rCAG binder conf 78 | dCAG dye counter 45
Cc1cccc(NC(=O)c2oc(=O)c3ccccc3c2-c2ccccc2)c1C	none
Cc1ccnc(OC(C(=O)O)C(OCc2ccccc2)(c2ccccc2)c2ccc(C(F)(F)F)cc2)n1 (stereo unspecified)	rCAG binder 50 | rCAG binder conf 49 | dCAG dye counter 14 | dCAG dye DR inactive
COc1cc(C#Cc2c(-c3cncn3C)n(C)c3ccc(-c4cnc(OC)nc4)cc23)cc(OC)c1	rCAG binder 74.5 | rCAG binder conf inactive | dCAG dye counter 10.3
Cc1c(OC(C)C(=O)O)ccc2c(-c3ccccc3)cc(=O)oc12 (stereo unspecified)	none
Nc1ccc(S(=O)(=O)c2ccc(N)c(N)c2)cc1	none
Cc1ccccc1C(=O)Nc1ccc(C(=O)NNC(=O)CCCOc2ccc(Cl)cc2Cl)cc1	none
CCC1CCCCN1C(=O)c1cccc(S(=O)(=O)Nc2cc(C(F)(F)F)ccc2Cl)c1 (stereo unspecified)	rCAG binder 36 | rCAG binder conf 56 | dCAG dye counter 16
Cc1c(CCC(=O)NCC(=O)O)c(=O)oc2cc3occ(-c4ccccc4)c3cc12	none
O=C1[C@H]2[C@H](C=CC[C@H]2C(=O)N2CCOCC2)CCN1Cc1ccc(Cl)c(Cl)c1	none (no result: HTRA1 inhibitor, DAGLB inhibitor)
N=C1/C(=C\c2ccc(Br)o2)C(=O)N=C2SC(CC(=O)N3CCOCC3)=NN12	rCAG binder 36, LEDGF integ inh 22 | rCAG binder conf inactive | dCAG dye counter 5.1
